Data as given in ChEMBL document CHEMBL1133018, “Deltorphin II analogues with 6-hydroxy-2-aminotetralin-2-carboxylic acid in position 1” (J Med Chem, 2000).
*1 amine or outer side, *2 acyl side, *3 side chain or, on linkers, in order; H or OH if unused. Where a SMILES comes first, the peptide text is derived from it. [ ]: non-standard residue; d: D form. X1 = O=C([C@@]1(N[*:1])CCc2cc(O)ccc2C1)[*:2]; X2 = O=C([C@]1(N[*:1])CCc2cc(O)ccc2C1)[*:2]

Experiments:
[1] = target: T1, Delta-type opioid receptor (Rattus norvegicus, UniProt P33533); experiment: Binding affinities against delta 2 opioid receptor of rat brain using [3H]Ile5,6-deltorphin II as radioligand.
Procedure, shortened: (§1)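 Wistar rat brain (minus cerebellum) membranes, 300-500 µg protein, 50 mM Tris-HCl pH 7.4. Displacement of [3H]pClPhe4-DPDPE (0.8 nM, 25 °C, 90 min) or [3H]Ile5,6-deltorphin II (0.5 nM, 35 °C, 45 min). Filtration, scintillation counting. Nonspecific binding defined with 10 µM naloxone. Ki as mean ± SEM of 3-5 runs in duplicate; Hill slopes also fitted.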

[2] = target: T1, Delta-type opioid receptor; experiment: Binding affinities against Opioid receptor delta 1 of rat brain using [3H]p-Cl-Phe4-DPDPE as radioligand.; procedure, shortened: as §1
[3] = target: Delta-type opioid receptor (Rattus norvegicus) (UniProt P33533)
[4] = target: Delta-type opioid receptor (Rattus norvegicus) (UniProt P33533); remark: listed apart in the source
[5] = target: Mu-type opioid receptor (Rattus norvegicus) (UniProt P33535)
[6] = organism: Rattus norvegicus; experiment: Stimulation of [35S]GTP-gamma-S, binding at the concentration of 0.1 uM.; type: functional
Procedure, shortened: (§2)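 Rat frontal cortex crude membranes, 10 µg protein, in 50 mM Tris-HCl with 1 mM EGTA, 3 mM MgCl2, 100 mM NaCl. Incubated with 30 µM GDP and 0.05 nM [35S]GTPγS, 1 h at 30 °C. Nonspecific binding taken with 10 µM unlabeled GTPγS. Filtered and counted. Stimulation expressed as % of specific binding, mean ± SEM of three triplicate experiments.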

[7] = target: Mu-type opioid receptor (Cavia porcellus, UniProt P97266); experiment: inhibitory concentration for inhibition of electrically induced smooth muscle contractions of GPI (guinea pig ileum) myenteric-plexus-longitudinal muscle strips.; type: functional, tissue-based
Procedure, shortened: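 Longitudinal muscle-myenteric plexus strips from ileum of male guinea pigs (400-600 g), electrically stimulated under standard conditions. IC50 taken as 50% inhibition of twitch, mean ± SEM of 4-6 measurements. Where no IC50 was reached, % inhibition is given at 10^-6 or 10^-5 M (n = 4).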

[8] = target: Delta-type opioid receptor (Rattus norvegicus) (UniProt P33533); remark: listed apart in the source
[9] = target: Mu-type opioid receptor (Rattus norvegicus) (UniProt P33535); remark: listed apart in the source
[10] = organism: Rattus norvegicus; experiment: Stimulation of [35S]GTP-gamma-S, binding at the concentration of 1 uM.; type: functional; procedure, shortened: as §2

Sequence of Delta-type opioid receptor (Rattus norvegicus) (P33533 whole entry): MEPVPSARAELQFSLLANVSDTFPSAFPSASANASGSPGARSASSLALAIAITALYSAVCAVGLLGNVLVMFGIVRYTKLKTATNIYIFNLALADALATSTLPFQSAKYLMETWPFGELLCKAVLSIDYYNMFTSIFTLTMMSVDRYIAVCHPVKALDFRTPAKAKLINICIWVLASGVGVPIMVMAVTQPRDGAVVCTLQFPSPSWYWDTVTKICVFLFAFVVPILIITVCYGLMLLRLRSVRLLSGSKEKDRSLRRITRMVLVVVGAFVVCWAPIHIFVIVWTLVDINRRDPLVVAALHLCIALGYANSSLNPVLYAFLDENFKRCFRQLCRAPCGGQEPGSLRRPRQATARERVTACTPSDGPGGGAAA
T1 sequence (P33533 whole entry): as above
Sequence of Mu-type opioid receptor (Rattus norvegicus) (P33535 whole entry, looked up): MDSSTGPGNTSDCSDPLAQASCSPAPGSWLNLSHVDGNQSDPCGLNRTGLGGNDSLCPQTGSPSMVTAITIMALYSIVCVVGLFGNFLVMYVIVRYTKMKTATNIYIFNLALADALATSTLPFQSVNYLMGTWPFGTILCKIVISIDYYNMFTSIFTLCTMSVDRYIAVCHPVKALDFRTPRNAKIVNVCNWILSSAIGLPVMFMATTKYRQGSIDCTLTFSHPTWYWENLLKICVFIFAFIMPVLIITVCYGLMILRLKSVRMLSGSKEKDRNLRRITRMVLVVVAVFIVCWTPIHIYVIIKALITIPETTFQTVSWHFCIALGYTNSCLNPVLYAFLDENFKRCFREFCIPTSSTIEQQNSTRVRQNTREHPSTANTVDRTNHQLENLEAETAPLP
Sequence of Mu-type opioid receptor (P97266 whole entry): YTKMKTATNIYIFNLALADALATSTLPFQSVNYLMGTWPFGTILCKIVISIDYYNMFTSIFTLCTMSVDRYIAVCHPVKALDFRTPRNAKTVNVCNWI

SMILES	Ki [1] [nM]	Ki [2] [nM]	Hill coefficient [3]	Hill coefficient [4]	Hill coefficient [5]	Stimulation [6] [%]	IC50 [7] [nM]	Hill coefficient [8]	Hill coefficient [9]	Stimulation [10] [%]
CC[C@H](C)[C@H](NC(=O)[C@H](CCC(=O)O)NC(=O)[C@H](Cc1ccccc1)NC(=O)[C@H](C)NC(=O)[C@@]1(N)CCc2cc(O)ccc2C1)C(=O)N[C@H](C(=O)NCC(N)=O)[C@@H](C)CC (H-[X1]AFEIIG-NH2)	0.34	0.16	-0.34	-0.69	-1.01	155	5130			
CC[C@H](C)[C@H](NC(=O)[C@H](CCC(=O)O)NC(=O)[C@H](Cc1ccccc1)NC(=O)[C@H](C)NC(=O)[C@]1(N)CCc2cc(O)ccc2C1)C(=O)N[C@H](C(=O)NCC(N)=O)[C@@H](C)CC (H-[X2]AFEIIG-NH2)	1	0.94		-0.5			> 10000	-0.42	-1.09	136.9
